Measurements from ChEMBL document CHEMBL1158901, “Chemical constituents of Garcinia fusca: structure elucidation of eight new xanthones and their cancer chemopreventive activity” (J Nat Prod, 2003).

Columns and labels:
[1] = Cytotoxicity against human Raji cells assessed as cell viability at 0.32 nmol after 48 hrs by trypan blue assay; type: cell-based; conditions: read-out: Activity
In short: (§1)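 Raji cells grown to 10^6 cells/mL, pelleted and resuspended in RPMI 1640 with 10% FCS containing 4 mM n-butyric acid and 32 pmol TPA (20 ng/mL). Test compound added in DMSO at 32, 3.2 or 0.32 nmol (footnote also defines 16 nmol as 500 mol ratio). Incubated 48 h at 37 °C. Viable cells counted by Trypan Blue on a hemocytometer.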

Raji [2] = assay: TPA-induced EBV-early antigen activation in human Raji cells at 3.2 nmol after 48 hrs relative to TPA; conditions: human gammaherpesvirus 4
[3] = Cytotoxicity against human Raji cells assessed as cell viability at 16 nmol after 48 hrs by trypan blue assay; type: cell-based; conditions: read-out: Activity; in short: as §1
Raji [4] = assay: TPA-induced EBV-early antigen activation in human Raji cells at 32 nmol after 48 hrs relative to TPA; conditions: human gammaherpesvirus 4
[5] = Cytotoxicity against human Raji cells assessed as cell viability at 3.2 nmol after 48 hrs by trypan blue assay; type: cell-based; conditions: read-out: Activity; in short: as §1
Raji [6] = assay: TPA-induced EBV-early antigen activation in human Raji cells at 0.32 nmol after 48 hrs relative to TPA; conditions: human gammaherpesvirus 4
Raji [7] = assay: TPA-induced EBV-early antigen activation in human Raji cells at 16 nmol after 48 hrs relative to TPA; conditions: human gammaherpesvirus 4
[8] = Cytotoxicity against human Raji cells assessed as cell viability at 32 nmol after 48 hrs by trypan blue assay; type: cell-based; conditions: read-out: Activity; in short: as §1
[9] = Inhibition of TPA-induced EBV-early antigen activation in human Raji cells per 32 pmol TPA after 48 hrs; type: cell-based, human gammaherpesvirus 4
In short: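 EBV-EA induction in Raji cells by 4 mM n-butyric acid plus 32 pmol TPA in RPMI 1640/10% FCS, 37 °C for 48 h, with compound at mol ratios to TPA of 10 to 1000. EA-positive cells counted blind, ≥500 per assay, relative to TPA-only control. IC50 is the mol ratio to TPA giving 50% inhibition, estimated by probit transformation.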

Row | SMILES | viability at 48 h, 0.32 nmol [1] [%] | EBV-EA activation (Raji [2]) [%] | viability at 48 h, 16 nmol [3] [%] | EBV-EA activation (Raji [4]) [%] | viability at 48 h, 3.2 nmol [5] [%] | EBV-EA activation (Raji [6]) [%] | EBV-EA activation (Raji [7]) [%] | viability at 48 h, 32 nmol [8] [%] | IC50 [9] [molar ratio]
1 | COc1cc2oc3cc(O)c(OC)c(CC=C(C)C)c3c(=O)c2c(O)c1CC=C(C)C | > 80 | 62.6 | > 80 | 0 | > 80 | 90.4 | 20.5 | 70 | 270
2 | CC1=C(/C=C/C(C)=C/C=C/C(C)=C/C=C/C=C(C)/C=C/C=C(C)/C=C/C2=C(C)CCCC2(C)C)C(C)(C)CCC1 [BETA CAROTENE] |  | 82.7 |  | 9.1 |  | 100 | 34.3 |  | 400
3 | COc1c(O)cc2oc3cc(O)c(C/C=C(/C)CO)c(O)c3c(=O)c2c1C/C=C(\C)CCC=C(C)C [COWANOL] | > 80 | 69.6 | > 80 | 0 | > 80 | 93.1 | 30.5 | 70 | 310
4 | CC(C)=CCC/C(C)=C/Cc1c(O)c(O)cc2oc3cc(O)c(CC=C(C)C)c(O)c3c(=O)c12 [NORCOWANIN] | > 80 | 70.1 | > 80 | 0 | > 80 | 94.2 | 31.9 | 70 | 315
5 | COc1c(O)c(CC=C(C)C)c2oc3cc(O)c(CC=C(C)C)c(O)c3c(=O)c2c1CC=C(C)C | > 80 | 59.2 | > 80 | 0 | > 80 | 83.8 | 16.3 | 70 | 210
6 | COc1c(O)cc2oc3cc(O)c(CC=C(C)C)c(O)c3c(=O)c2c1C/C=C(\C)CCC=C(C)C [COWANIN] | > 80 | 71.6 | > 80 | 0 | > 80 | 95.8 | 33.6 | 70 | 320
7 | COc1cc2c(=O)c3c(O)c(C/C=C(\C)CCC=C(C)C)c(O)cc3oc2cc1O [COWAXANTHONE] | > 80 | 76.6 | > 80 | 0 | > 80 | 97.5 | 40.6 | 70 | 398
8 | COc1c(O)cc2oc3cc(O)c(CC=C(C)C)c(O)c3c(=O)c2c1CC=C(C)C [MANGOSTIN] | > 80 | 60 | > 80 | 0 | > 80 | 89.2 | 19.1 | 70 | 220
9 | COc1c(O)cc2oc3cc(O)cc(O)c3c(=O)c2c1C/C=C(\C)CCC=C(C)C [RUBRAXANTHONE] | > 80 | 74.1 | > 80 | 0 | > 80 | 96.8 | 39.5 | 70 | 340
